Measured values published in BindingDB's records for doi:10.1021/jm00370a001 (1984).
pKi: −log10 of the molar value. Values belong to the molecule of their own block, whether it stands above or below them. Peptide text beside a SMILES is read from it. * marks the point of attachment. Boc = CC(C)(C)OC(=O)*

Columns and labels:
[1] = biological target: Cytosol aminopeptidase (Sus scrofa) (UniProt P28839); experiment: Compound was evaluated for the inhibition of Leucine aminopeptidase from porcine kidney and the inhibition constant was determined after preincubating the enzyme and inhibitor
Cytosol aminopeptidase (Sus scrofa), sequence (P28839 whole entry, looked up): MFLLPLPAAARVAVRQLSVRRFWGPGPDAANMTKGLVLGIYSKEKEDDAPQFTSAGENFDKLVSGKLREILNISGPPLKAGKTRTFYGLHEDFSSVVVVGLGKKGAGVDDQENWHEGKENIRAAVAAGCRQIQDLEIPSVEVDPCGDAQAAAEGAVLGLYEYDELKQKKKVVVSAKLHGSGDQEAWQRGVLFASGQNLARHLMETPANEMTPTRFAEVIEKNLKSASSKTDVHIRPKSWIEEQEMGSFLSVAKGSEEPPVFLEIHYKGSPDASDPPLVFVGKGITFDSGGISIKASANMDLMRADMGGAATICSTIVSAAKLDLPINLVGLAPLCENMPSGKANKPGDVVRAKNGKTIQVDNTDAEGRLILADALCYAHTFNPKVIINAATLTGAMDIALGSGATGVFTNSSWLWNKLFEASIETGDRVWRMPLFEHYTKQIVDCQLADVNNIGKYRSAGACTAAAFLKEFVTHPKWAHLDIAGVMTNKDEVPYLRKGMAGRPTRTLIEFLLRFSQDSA

[2] = biological target: Cytosol aminopeptidase (Homo sapiens, UniProt P28838); experiment: Compound was evaluated for the inhibition of Leucine aminopeptidase and the inhibition constant was determined after preincubating the enzyme and inhibitor
Cytosol aminopeptidase, sequence (P28838 whole entry): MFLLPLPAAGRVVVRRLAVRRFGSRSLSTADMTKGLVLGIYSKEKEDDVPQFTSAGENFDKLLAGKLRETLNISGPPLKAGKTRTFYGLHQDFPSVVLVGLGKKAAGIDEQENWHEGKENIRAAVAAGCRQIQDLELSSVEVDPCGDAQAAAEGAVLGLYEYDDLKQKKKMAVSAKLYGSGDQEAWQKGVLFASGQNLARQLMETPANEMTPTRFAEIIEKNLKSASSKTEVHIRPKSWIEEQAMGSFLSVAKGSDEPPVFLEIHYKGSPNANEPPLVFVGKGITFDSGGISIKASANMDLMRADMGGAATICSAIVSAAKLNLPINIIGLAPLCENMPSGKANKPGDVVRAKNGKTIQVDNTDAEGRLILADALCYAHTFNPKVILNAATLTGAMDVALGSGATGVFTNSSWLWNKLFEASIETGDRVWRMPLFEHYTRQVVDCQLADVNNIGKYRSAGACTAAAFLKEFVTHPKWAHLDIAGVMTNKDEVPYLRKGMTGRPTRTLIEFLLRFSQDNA
Method in brief: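 For initial rates, enzyme was added to substrate plus inhibitor to start the reaction. For steady-state rates, enzyme was preincubated 15-20 min with inhibitor, then substrate was added. Double-reciprocal (Lineweaver-Burk) analysis was used.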

[3] = Compound was evaluated for the inhibition of Leucine aminopeptidase and the inhibition constant was determined after preincubating the enzyme and inhibitor
[4] = biological target: Cytosol aminopeptidase (Sus scrofa) (UniProt P28839); experiment: as above
[5] = biological target: Cytosol aminopeptidase (Sus scrofa) (UniProt P28839); experiment: as above; remark: listed apart in the source

pKi [1]: 6.30
Structure (SMILES): CC(C)CCNC(=O)[C@H](O)[C@@H](N)Cc1ccccc1 [3-Amino-2-hydroxy-N-(3-methyl-butyl)-4-phenyl-butyramide]

pKi [2]: 5.42
Structure (SMILES): CC(C)CC(NC(=O)[C@H](C)[C@@H](N)Cc1ccccc1)C(=O)O (some centres not stated) [2-(3-Amino-2-methyl-4-phenyl-butyrylamino)-4-methyl-pentanoic acid]

pKi [3]: 5.91
Structure (SMILES): CC(C)CC(N)C(O)C(=O)NC(C(=O)NC(CC(=O)O)C(=O)O)C(C)C (configuration not stated) [2-[2-(3-Amino-2-hydroxy-5-methyl-hexanoylamino)-3-methyl-butyrylamino]-succinic acid]

pKi [4]: 3.17
Structure (SMILES): CC(C)C[C@@H](N)CC(=O)N[C@H](C(=O)N[C@H](C(=O)N[C@@H](CC(=O)O)C(=O)O)C(C)C)C(C)C [2-{2-[2-(3-Amino-5-methyl-hexanoylamino)-3-methyl-butyrylamino]-3-methyl-butyrylamino}-succinic acid]

Structure (SMILES): CC(C)[C@H](NC(=O)OC(C)(C)C)C(=O)N[C@H](C(=O)N[C@@H](CC(=O)O)C(=O)O)C(C)C [2-[2-(2-tert-Butoxycarbonylamino-3-methyl-butyrylamino)-3-methyl-butyrylamino]-succinic acid] (Boc-Val-Val-Asp-OH)
pKi [1]: 2.85

pKi [5]: 6.05
Structure (SMILES): CC(C)CCNC(=O)[C@@H](NC(=O)[C@@H](NC(=O)[C@H](O)[C@@H](N)CC(C)C)C(C)C)C(C)C [3-Amino-2-hydroxy-5-methyl-hexanoic acid {2-methyl-1-[2-methyl-1-(3-methyl-butylcarbamoyl)-propylcarbamoyl]-propyl}-amide]

pKi [3]: 6.92
Structure (SMILES): CC(C)C[C@H](NC(=O)[C@@H](O)[C@H](N)CC(C)C)C(=O)O [2-(3-Amino-2-hydroxy-5-methyl-hexanoylamino)-4-methyl-pentanoic acid]
